Where a name gives a salt, the structure may show the parent alone.
What was measured:
[1] = test system: Visceral leishmaniasis; conditions: cited from earlier work
[2] = test system: Caco-2 cell monolayers; experiment: Caco-2 bidirectional permeability assay; assay type: in vitro ADME; conditions: A-to-B and B-to-A
[3] = Metabolic stability in pooled mouse liver microsomes; assay type: in vitro ADME
In short: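 Microsomes pooled from ~100 B6C3F1 mice (9–10 weeks old). Triplicate incubations: 25 μM test compound with 0.25 mg/mL protein in 50 mM phosphate (pH 7.4), 0.1% DMSO, preincubated 5 min at 37°C, then started with 1 mM NADPH. Samples taken at 0–60 min and quenched in ice-cold 10% perchloric acid with internal standard. LC-MS/MS peak-area ratios used; t½ from substrate disappearance. No-NADPH and heat-inactivated controls included.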

[4] = In vivo pharmacokinetics in male BALB/c mice

NC[C@@H]1O[C@H](O[C@H]2[C@@H](O)[C@H](O[C@@H]3[C@@H](O)[C@H](N)C[C@H](N)[C@H]3O[C@H]3O[C@H](CO)[C@@H](O)[C@H](O)[C@H]3N)O[C@@H]2CO)[C@H](N)[C@@H](O)[C@@H]1O [paromomycin, Paromomycin sulfate]
Cure rate ([1]; after 6 months, treatment with paromomycin i.m.): About 95%
Toxicity (in words) ([1]; i.m. route): no nephrotoxicity and reversible ototoxicity
Caco-2 permeability (in words) [2]: negligible permeability
Caco-2 permeability (in words) ([2]; listed as Paromomycin): low permeability
Stability in mouse liver microsomes (in words) [3]: unstable
Plasma clearance as % of hepatic (liver) blood flow ([4]; IV, mice): < 10%
clearance ([4]; male, BALB/c, mouse, plasma, iv, 15 mg/kg, CL, normal saline): 8 mL/min/kg

Reference: PMC5754937 (Indian Journal of Pharmacology, 2017)
